The values that follow come from ChEMBL document CHEMBL4007414, “Design, Synthesis, Structure-Activity Relationship Studies, and Three-Dimensional Quantitative Structure-Activity Relationship (3D-QSAR) Modeling of a Series of O-Biphenyl Carbamates as Dual Modulators of Dopamine D3 Receptor and Fatty Acid Amide Hydrolase” (J Med Chem, 2017).

Data set [1] has as its target T1, D(3) dopamine receptor (Homo sapiens, UniProt P35462). In words: Agonist activity at recombinant human dopamine D3 receptor expressed in CHO-K1 cells assessed as […] in cAMP accumulation after 30 mins by HTRF assay relative to dopamine. In kind it is functional, cell-based. For orientation: Cyclic AMP is a second messenger, typically raised through Gs and lowered through Gi signalling.

The target of data set [2] is T1, D(3) dopamine receptor. The experiment in a line: Agonist activity at recombinant human dopamine D3 receptor expressed in CHO-K1 cells assessed as […] in cAMP accumulation after 30 mins by HTRF assay. Format: functional, cell-based.
In data set [3] the target is T2, Fatty-acid amide hydrolase 1 (Homo sapiens, UniProt O00519).
T2 sequence (O00519 whole entry): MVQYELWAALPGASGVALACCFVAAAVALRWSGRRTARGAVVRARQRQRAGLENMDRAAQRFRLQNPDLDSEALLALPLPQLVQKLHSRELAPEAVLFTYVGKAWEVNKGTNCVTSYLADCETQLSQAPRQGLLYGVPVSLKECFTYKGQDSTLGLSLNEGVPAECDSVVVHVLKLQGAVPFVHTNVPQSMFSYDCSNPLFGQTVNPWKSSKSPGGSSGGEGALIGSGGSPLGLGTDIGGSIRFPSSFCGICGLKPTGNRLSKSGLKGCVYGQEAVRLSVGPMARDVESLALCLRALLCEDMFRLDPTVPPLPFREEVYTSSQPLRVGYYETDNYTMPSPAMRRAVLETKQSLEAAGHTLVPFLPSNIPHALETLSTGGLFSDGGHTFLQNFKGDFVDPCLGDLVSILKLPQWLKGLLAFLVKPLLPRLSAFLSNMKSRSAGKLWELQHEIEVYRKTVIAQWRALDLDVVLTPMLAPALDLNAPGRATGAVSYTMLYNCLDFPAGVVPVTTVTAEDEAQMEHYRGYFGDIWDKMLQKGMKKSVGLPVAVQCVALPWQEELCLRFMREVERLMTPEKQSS
The experiment in a line: Inhibition of human FAAH1 expressed in HEK293 cell membrane-enriched lysate using AMC arachidonyl amide as substrate preincubated for 50 mins followed by substrate addition measured after 4 hrs by fluorescence analysis. The method in brief:
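Membrane-enriched lysate (2,5 μg) from HEK293 cells stably expressing human FAAH-1, pre-incubated 50 min with compound or 2,5% DMSO vehicle in 50 mM Tris-HCl pH 7.4, 0.05% fatty acid-free BSA. Then 1 μM AMC arachidonyl amide added, 4 h at 37 °C.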

For data set [4], the species on record is Homo sapiens. The experiment in a line: Ratio of EC50 for human dopamine D2 receptor-short expressed in CHO-K1 cells to EC50 for recombinant human dopamine D3 receptor expressed in CHO-K1 cells. Format: cell-based.
Data set [5] addresses T3, D(2) dopamine receptor (Homo sapiens, UniProt P14416). In words: Agonist activity at human dopamine D2 receptor-short expressed in CHO-K1 cells assessed as reduction in adenylyl cyclase activator NKH 477 induced cAMP accumulation preincubated for 10 mins followed by NKH 477 addition by HTRF assay. Format: functional, cell-based.
For data set [6], the target named is T3, D(2) dopamine receptor. In words: Agonist activity at human dopamine D2 receptor-short expressed in CHO-K1 cells assessed as reduction in adenylyl cyclase activator NKH 477 induced cAMP accumulation preincubated for 10 mins followed by NKH 477 addition by HTRF assay relative to dopamine. In kind it is functional, cell-based.
In data set [7] the test system is Brain. The experiment in a line: Total drug uptake in Sprague-Dawley rat brain at 10 mg/kg, po by UPLC-MS analysis. The note with it: in vivo, read-out: Drug uptake. In kind it is ADME, organism-based. The method in brief: (§1)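 Male Sprague-Dawley rats, three per time point, dosed orally at 10 mg/kg in PEG400/Tween 80/saline 10/10/80. Brains taken at 1 h and 4 h, homogenized in RIPA buffer and extracted with cold acetonitrile plus internal standard. Compound quantified by UPLC-MS/MS; protein measured by BCA.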

The nature of data set [8]: Tmax in Sprague-Dawley rat plasma at 3 mg/kg, iv by UPLC-MS analysis. In kind it is ADME, organism-based. Put shortly:
(§2)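 Cannulated male Sprague-Dawley rats (175–200 g), three per dose, dosed IV at 3 mg/kg or PO at 10 mg/kg in PEG400/Tween 80/saline 10/10/80. Blood taken IV at 0–240 min and PO at 0–1440 min. Plasma extracted with cold acetonitrile plus internal standard and analysed by UPLC-MS/MS against a 1 nM–10 μM calibration. PK parameters derived from time/concentration profiles.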

Data set [9] has as its target Beta-1 adrenergic receptor (Homo sapiens) (UniProt P08588). The experiment in a line: Displacement of [3H](-)CGP12177 from human beta1 adrenergic receptor expressed in HEK293 cells at 10 to 100 nM after 45 mins by scintillation counting. In kind it is cell-based. (Loss of bound radioactivity is the signal in a displacement assay; it reports binding, not function.)

Data set [10] deals with Beta-2 adrenergic receptor (Homo sapiens) (UniProt P07550). In words: Displacement of [3H](-)CGP12177 from beta2 adrenergic receptor (unknown origin) at 10 to 100 nM by scintillation counting.
A short description of data set [11]: Half life in rat liver microsomes at […] by UPLC-MS analysis. Format: ADME, microsome. A general note: Liver microsomes are a subcellular fraction often used to study metabolism.
For data set [12], the target named is 5-hydroxytryptamine receptor 1B (Rattus norvegicus) (UniProt P28564). In words: Displacement of [125I]CYP from 5HT-1B receptor in OFA rat cortical membranes at 10 to 100 nM after 90 mins by scintillation counting. In kind it is cell membranes.
Data set [13] is described as follows: Tmax in Sprague-Dawley rat brain at 10 mg/kg, po by UPLC-MS analysis. In kind it is ADME, organism-based. The method in brief: as §1
The nature of data set [14]: Half life in rat plasma at 2 uM by UPLC-MS analysis. In kind it is ADME, cell-free. The method in brief:
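Compound at 2 μM final in rat plasma with 5% DMSO, incubated at 37 °C. Samples taken at 0, 5, 15, 30, 60 and 120 min and quenched in cold acetonitrile with internal standard.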

Data set [15] can be described thus: Volume of distribution in Sprague-Dawley rat plasma at 3 mg/kg, iv by UPLC-MS analysis. In kind it is ADME, organism-based. The method in brief: as §2
The nature of data set [16]: Cmax in Sprague-Dawley rat plasma at 10 mg/kg, po by UPLC-MS analysis. In kind it is ADME, organism-based. Set-up: dose 10 mg/kg, route oral. Put shortly: as §2
Data set [17] deals with T4, Monoglyceride lipase (Homo sapiens) (UniProt Q99685).
T4 sequence (whole entry): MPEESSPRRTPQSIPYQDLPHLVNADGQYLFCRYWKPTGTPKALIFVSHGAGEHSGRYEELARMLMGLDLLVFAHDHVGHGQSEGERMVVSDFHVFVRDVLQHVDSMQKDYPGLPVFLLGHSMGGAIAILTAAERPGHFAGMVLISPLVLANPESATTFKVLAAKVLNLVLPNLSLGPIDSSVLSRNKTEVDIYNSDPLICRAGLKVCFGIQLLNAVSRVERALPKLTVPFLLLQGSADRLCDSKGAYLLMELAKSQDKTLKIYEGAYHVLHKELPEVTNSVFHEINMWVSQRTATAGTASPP
In words: Irreversible inhibition of human MAGL after 1 hr by LC-MS/MS analysis.

A short description of data set [18]: Clearance in Sprague-Dawley rat plasma at 3 mg/kg, iv by UPLC-MS analysis. Format: ADME, organism-based. Put shortly: as §2
The nature of data set [19]: Oral bioavailability in Sprague-Dawley rat […] at 10 mg/kg by UPLC-MS analysis. Format: ADME, organism-based.
Data set [20] in a line: AUC in Sprague-Dawley rat brain at 10 mg/kg, po by UPLC-MS analysis. Format: ADME, organism-based. Put shortly: as §1
For data set [21], the target named is T5, 5-hydroxytryptamine receptor 1A (Homo sapiens) (UniProt P08908).
T5 sequence (whole entry): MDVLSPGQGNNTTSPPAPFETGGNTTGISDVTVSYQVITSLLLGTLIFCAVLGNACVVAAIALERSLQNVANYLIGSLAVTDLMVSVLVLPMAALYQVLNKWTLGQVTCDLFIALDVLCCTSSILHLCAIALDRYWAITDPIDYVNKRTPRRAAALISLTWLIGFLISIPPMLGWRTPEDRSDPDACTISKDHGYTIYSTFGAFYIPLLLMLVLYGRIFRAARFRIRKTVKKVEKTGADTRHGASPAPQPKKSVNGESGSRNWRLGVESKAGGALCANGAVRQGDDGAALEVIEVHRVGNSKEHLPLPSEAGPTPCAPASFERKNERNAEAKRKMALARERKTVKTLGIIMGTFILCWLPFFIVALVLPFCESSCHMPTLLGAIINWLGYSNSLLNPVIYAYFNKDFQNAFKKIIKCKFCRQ
The experiment in a line: Displacement of [3H]8-OH-DPAT from human 5HT-1A receptor expressed in Sf9 insect cells at 100 nM after 60 mins by scintillation counting.

A short description of data set [22]: Cmax in Sprague-Dawley rat brain at 10 mg/kg, po by UPLC-MS analysis. Format: ADME, organism-based. Set-up: dose 10 mg/kg, route oral. Put shortly:
as §1

Data set [23] can be described thus: Elimination half life in Sprague-Dawley rat plasma at 3 mg/kg, iv by UPLC-MS analysis. In kind it is ADME, organism-based. The note with it: read-out: beta t1/2. Put shortly:
as §2

Data set [24] is described as follows: Cmax in Sprague-Dawley rat plasma at 3 mg/kg, iv by UPLC-MS analysis. Format: ADME, organism-based. Set-up: dose 3 mg/kg, route intravenous. The method in brief:
as §2

Calls of active or inactive are those of the source. No cut-off for these calls is given here.

T3 sequence (P14416 whole entry): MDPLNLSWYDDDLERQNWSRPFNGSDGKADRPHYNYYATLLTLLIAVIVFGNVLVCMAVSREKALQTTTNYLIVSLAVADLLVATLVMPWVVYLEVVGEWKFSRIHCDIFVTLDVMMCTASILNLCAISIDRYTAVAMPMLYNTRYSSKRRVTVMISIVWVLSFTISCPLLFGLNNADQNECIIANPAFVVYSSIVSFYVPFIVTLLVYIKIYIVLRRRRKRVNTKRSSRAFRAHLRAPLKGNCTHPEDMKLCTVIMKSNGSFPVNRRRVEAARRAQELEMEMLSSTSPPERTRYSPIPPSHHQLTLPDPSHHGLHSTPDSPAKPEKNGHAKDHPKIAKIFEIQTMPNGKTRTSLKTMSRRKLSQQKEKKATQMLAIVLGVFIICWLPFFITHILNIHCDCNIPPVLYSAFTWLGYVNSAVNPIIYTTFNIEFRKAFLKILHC
T1 sequence (P35462 whole entry): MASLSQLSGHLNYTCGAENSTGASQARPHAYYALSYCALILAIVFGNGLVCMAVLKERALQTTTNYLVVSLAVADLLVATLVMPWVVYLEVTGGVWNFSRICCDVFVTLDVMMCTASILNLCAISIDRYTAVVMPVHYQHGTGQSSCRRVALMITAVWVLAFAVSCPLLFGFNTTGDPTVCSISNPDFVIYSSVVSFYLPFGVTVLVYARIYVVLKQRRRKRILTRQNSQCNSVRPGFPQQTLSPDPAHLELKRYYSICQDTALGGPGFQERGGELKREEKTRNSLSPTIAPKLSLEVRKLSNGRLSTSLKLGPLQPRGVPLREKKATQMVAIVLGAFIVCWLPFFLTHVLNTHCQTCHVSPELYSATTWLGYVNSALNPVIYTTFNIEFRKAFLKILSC
Chain of Beta-2 adrenergic receptor (Homo sapiens) (P07550 whole entry, looked up): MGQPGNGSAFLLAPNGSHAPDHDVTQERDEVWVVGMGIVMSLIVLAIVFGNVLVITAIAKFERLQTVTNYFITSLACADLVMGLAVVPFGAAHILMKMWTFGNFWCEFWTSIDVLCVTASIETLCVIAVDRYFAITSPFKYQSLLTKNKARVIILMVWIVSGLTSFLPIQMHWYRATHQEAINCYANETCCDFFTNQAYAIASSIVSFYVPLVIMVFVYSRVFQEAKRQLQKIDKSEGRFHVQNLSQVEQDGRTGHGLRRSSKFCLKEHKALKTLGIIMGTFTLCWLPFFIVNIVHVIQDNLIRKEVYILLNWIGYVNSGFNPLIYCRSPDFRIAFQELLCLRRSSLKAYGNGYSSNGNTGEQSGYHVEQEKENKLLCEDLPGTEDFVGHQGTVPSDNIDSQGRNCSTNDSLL
Chain of Beta-1 adrenergic receptor (Homo sapiens) (P08588 whole entry, looked up): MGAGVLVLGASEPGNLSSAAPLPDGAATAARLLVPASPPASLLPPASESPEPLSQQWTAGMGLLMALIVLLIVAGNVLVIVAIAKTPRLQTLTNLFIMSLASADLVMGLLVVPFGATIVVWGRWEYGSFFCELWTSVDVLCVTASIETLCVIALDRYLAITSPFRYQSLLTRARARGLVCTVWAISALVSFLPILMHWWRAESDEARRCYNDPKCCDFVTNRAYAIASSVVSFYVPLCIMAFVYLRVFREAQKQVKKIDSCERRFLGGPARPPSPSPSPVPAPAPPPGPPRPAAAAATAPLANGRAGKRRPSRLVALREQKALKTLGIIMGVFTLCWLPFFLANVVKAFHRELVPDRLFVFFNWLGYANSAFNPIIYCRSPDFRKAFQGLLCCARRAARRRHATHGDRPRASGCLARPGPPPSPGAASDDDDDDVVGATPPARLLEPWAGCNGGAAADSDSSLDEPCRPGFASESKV
Chain of 5-hydroxytryptamine receptor 1B (Rattus norvegicus) (P28564 whole entry): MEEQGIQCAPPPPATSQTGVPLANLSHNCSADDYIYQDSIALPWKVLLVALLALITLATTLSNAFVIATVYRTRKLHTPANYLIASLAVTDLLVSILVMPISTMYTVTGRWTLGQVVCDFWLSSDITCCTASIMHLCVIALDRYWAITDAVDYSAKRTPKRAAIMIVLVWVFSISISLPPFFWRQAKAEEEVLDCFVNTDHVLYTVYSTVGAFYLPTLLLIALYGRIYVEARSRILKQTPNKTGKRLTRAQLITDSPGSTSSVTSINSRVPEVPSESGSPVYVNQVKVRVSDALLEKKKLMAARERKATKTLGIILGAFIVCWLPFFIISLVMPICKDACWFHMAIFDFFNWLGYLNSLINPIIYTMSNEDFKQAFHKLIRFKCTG

For `O=C(NCCCCN1CCN(c2ccccc2C(F)(F)F)CC1)Oc1ccc(-c2ccccc2)cc1`, in data set [1], the Efficacy was over 90%. Besides, the EC50 in [2] came out at 1200 nM. Also, in [3], the IC50 is 20.7 nM.

Take `O=C(NCCCCN1CCN(c2cccc(Cl)c2Cl)CC1)Oc1ccc2c(c1)[nH]c1ccccc12`: the Efficacy in data set [1] is over 90%.

Consider `COc1ccccc1N1CCN(CCCCNC(=O)Oc2ccc3c(c2)[nH]c2ccccc23)CC1`, for which the figures for the Efficacy in data set [1] and in data set [6] were 66% and 44%, respectively. For the same molecule, in data set [4], the Ratio EC50 stood at 4.8. Also, the EC50 in data set [5] is 57.9 nM.

For `NC(=O)c1cccc(-c2ccc(OC(=O)NCCCCN3CCN(c4ccccc4)CC3)cc2)c1`, in data set [1], the Efficacy turned out to be 88%.

With `Cl.O=C(NCCCCN1CCN(c2cccc(Cl)c2Cl)CC1)Oc1ccc(-c2ccccc2)cc1`, the concentration in [7] stood at 391 nM. Further, the Tmax is 5 min in data set [8] and 4 h in data set [13]. Further, the inhibition result in [9], in data set [10], in [12] and in [17] was “inactive” in each case. Further, in data set [11], the half-life at […] was over 1 h. Further, the half-life at 2 µM in data set [14] came out at 1.62 h. Moreover, the Vd in [15] was 23.7 L/kg. The Cmax in data set [16] came to 54 ng/mL; in data set [22] it was 37 ng/mL; in data set [24] it was 500 ng/mL. This molecule also yielded a clearance in data set [18] of 110 mL/min/kg. The same molecule yielded a bioavailability in data set [19] of 21%. Moreover, in data set [20], the exposure (AUC) was 1.41 ng·h/mL. Also, the inhibition in data set [21] worked out at 60.4%. In addition, the half-life in data set [23] is 2.42 h.

Take `COc1cc(OC(=O)NCCCCN2CCN(c3cccc(Cl)c3Cl)CC2)ccc1-c1ccccc1`: the Efficacy in [1] turned out to be 32%. In data set [2], the EC50 is 1.66 nM. This molecule registered a half-maximal inhibitory concentration (IC50) in [3] of 4.3 nM.

`O=C(NCCCN1CCN(c2cccc(Cl)c2Cl)CC1)Oc1ccc2c(c1)[nH]c1ccccc12`: the Efficacy in data set [1] is over 90%.

In the case of `NC(=O)c1cccc(-c2ccc(OC(=O)NCCCCN3CCN(c4cccc(Cl)c4Cl)CC3)cc2F)c1`, the Efficacy is 74% in data set [1] and 40.4% in data set [6]. Further, the EC50 in data set [5] came to 13.7 nM. In [3], this molecule yielded a 50% inhibitory concentration (IC50) of 1 nM.

Take `NC(=O)c1cccc(-c2ccc(OC(=O)NCCCCN3CCN(c4ccccc4C(F)(F)F)CC3)cc2)c1`: the result in data set [5] was inactive.

Usually EC50 stands for the concentration needed to bring the measured effect to its halfway point. As a reminder, the IC50 is the point on the concentration scale where inhibition reaches its midpoint. Lower therefore signals greater potency. In general, Tmax refers to the time at which the peak concentration occurs. The term inhibition denotes the change of the read-out against control, counted positive when it falls. The term Vd denotes a proportionality between amount in the body and measured concentration, not a real space. As a reminder, the Cmax is the peak of the concentration-time curve. By clearance is commonly meant a measure of how efficiently the substance is removed, as volume per time. Higher therefore signals efficient removal. One may read the bioavailability as the share of a dose that reaches the circulation, judged against a reference dose that is usually intravenous. Higher therefore signals much systemic uptake. As a reminder, the AUC is concentration integrated over time.
